For series [1], the system named is P388. In words: Evaluation in vivo against […] cell line for percentage increase in lifespan of drug-treated tumor-bearing animals when treated at 45 mg/kg dose.(ILS). Type of series: functional, Mus musculus. An outline of the steps: (§1)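 Animals received 10^6 P388 cells intraperitoneally. On day 1, 24 h after inoculation, a single intraperitoneal drug dose was given in 0.1 mL of 30% v/v dimethylacetamide/water. ILS is the percentage increase in lifespan of treated tumor-bearing animals at the optimal dose, defined as the dose giving maximal life extension. ILS above 20% is counted as significant.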

For a further series, the species on record is Bos taurus. In words: Spectrophotometry for binding to calf thymus DNA in 0.01 M HEPES buffer (pH 7.0) at 25 degree C. Format: ADME. The following applies: cattle.
The subject of the next series is CHO-AA8. In words: Inhibition of cell growth in culture against Chinese hamster ovary derived cell line, AA8. Format: functional, cell-based, Cricetulus griseus. An outline of the steps:
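AA8 Chinese hamster ovary cells were kept in log phase in Alpha MEM with 10% fetal calf serum and exposed to drug for 18 h. Drug was removed by three washes with fresh medium, then cells were grown a further 72 h. Cell density was read by methylene blue staining. IC50 is the nominal concentration reducing cell density to 50% of controls, with eight controls per plate. Values are means of three determinations.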

Series [2] is described as follows: Hypersensitivity factor value is IC50 of (AA8) to that of UV4 where UV4 is a mutant AA8 line lacking the ability to perform incision repair. Format: functional. In outline:
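HF is IC50(AA8)/IC50(UV4), where UV4 is an AA8 mutant lacking incision repair. Both lines were grown in Alpha MEM with 10% fetal calf serum and given an 18 h drug exposure, then washed and grown 72 h more. Cell density was read by methylene blue staining, and IC50 was set at 50% of control density.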

The subject of series [3] is P388. In words: Inhibition of cell growth in culture against wild type P388 murine leukemia. Type of series: functional, cell-based, Mus musculus. An outline of the steps:
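Wild-type P388 murine leukemia cells were kept in log phase in RPMI 1640 with 10% fetal calf serum. Drug was present throughout the 72 h growth period. Final cell density was read by a modified MTT method. IC50 is the nominal concentration reducing cell density to 50% of controls, with eight controls per plate. Values are means of three determinations.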

The subject of series [4] is P388. The series can be described thus: Evaluation in vivo against […] cell line for percentage increase in lifespan of drug-treated tumor-bearing animals when treated at 30 mg/kg dose.(ILS). Format: functional, Mus musculus. An outline of the steps:
as §1

Series [5] deals with P388. In words: Evaluation in vivo against […] cell line for percentage increase in lifespan of drug-treated tumor-bearing animals at 100 mg/kg dose.(ILS); NA=Compound inactive at nontoxic doses. Type of series: functional, organism-based. On the set-up: dose 100 mg/kg. The following applies: Mus musculus. In outline:
as §1

Series [6] deals with P388. In words: Evaluation in vivo against […] cell line for percentage increase in lifespan of drug-treated tumor-bearing animals when treated at 225 mg/kg dose.(ILS). Format: functional, Mus musculus. In outline: as §1
Series [7] concerns P388. The series can be described thus: Evaluation in vivo against […] cell line for percentage increase in lifespan of drug-treated tumor-bearing animals at 30 mg/kg dose.(ILS); NA=Compound inactive at nontoxic doses. Type of series: functional, organism-based. Also on record: dose 30 mg/kg. The conditions noted are these: Mus musculus. In outline:
as §1

Activity calls are given as the source filed them.

As for `C[n+]1ccc(Nc2ccc(Cc3ccc(N(CCCl)CCCl)cc3)cc2)c2ccccc21`, the Increase with P388 [1] is on record as 46%. For the same compound, in the series listed under Bos taurus, the “Log K” value is 6.58 M-1. Besides, the IC50 with CHO-AA8 (cho-aa8) turned out to be 600 nM; in the series on P388 [3] (p388) it was 72 nM. Moreover, the Ratio in series [2] stood at 20.

`C[n+]1ccc(Nc2ccc(C(=O)Nc3ccc(N(CCCl)CCCl)cc3)cc2)c2ccccc21`: in the series listed under Bos taurus, the “Log K” value was 6.48 M-1. The IC50 in the series on CHO-AA8 (Cricetulus griseus, CHO-AA8) stood at 340 nM; with P388 [3] (p388), 490 nM. Moreover, the Ratio in series [2] worked out at 17. Also, the Increase in the series on P388 [4] came out at 28%.

In the case of `C[n+]1ccc(Nc2ccc(C(=O)c3ccc(N(CCCl)CCCl)cc3)cc2)c2ccccc21`, the “Log K” value in the series listed under Bos taurus was 6.61 M-1. For the same compound, the IC50 with CHO-AA8 (Cricetulus griseus, CHO-AA8) worked out at 2850 nM; in the series with P388 [3] (p388) it was 1210 nM. Also, the Ratio in series [2] is 6.4. Moreover, the Increase result in the series with P388 [5] is “inactive”.

For `O=C(O)CCCc1ccc(N(CCCl)CCCl)cc1` [CHLORAMBUCIL], the Ratio in series [2] stood at 58. This compound also returned an Increase in the series on P388 [6] of 37%.

As for `C[n+]1ccc(Nc2ccc(Oc3ccc(N(CCCl)CCCl)cc3)cc2)c2ccccc21`, in the series filed under Bos taurus, the “Log K” value is listed as 6.45 M-1. Also, 650 nM corresponded to half-maximal inhibition in the series with CHO-AA8 (Cricetulus griseus, CHO-AA8) (IC50). The Ratio in [2] was 23. Also, the Increase in the series on P388 [4] was found to be 20%.

With `CCN(CCCl)c1ccc(Oc2ccc(Nc3ccnc4ccccc34)cc2)cc1`, the Increase entry with P388 [7] was “inactive”. For the same compound, the IC50 in the series on CHO-AA8 (Cricetulus griseus, CHO-AA8) amounted to 7000 nM; in the series on P388 [3] (Mus musculus, P388) it was 500 nM. The Ratio in series [2] worked out at 11.3.

For the origin of these results see ChEMBL document CHEMBL1125925, “DNA-directed alkylating agents. 4. 4-anilinoquinoline-based minor groove directed aniline mustards” (J Med Chem, 1991).
